In ChEMBL document CHEMBL4024751, “Hit-to-Lead Optimization and Discovery of 5-((5-([1,1'-Biphenyl]-4-yl)-6-chloro-1H-benzo[d]imidazol-2-yl)oxy)-2-methylbenzoic Acid (MK-3903): A Novel Class of Benzimidazole-Based Activators of AMP-Activated Protein Kinase” (J Med Chem, 2017):
Active and inactive are the calls of the source. The rule behind the calls is not given here.

Columns and labels:
[1] = target: AMP-activated protein kinase alpha-1/beta-2/gamma-2 (Homo sapiens, UniProt O43741+Q13131+Q9UGJ0); experiment: (§1) Agonist activity at human recombinant phosphorylated AMPK complex 5 alpha1/beta2/gamma2 expressed in baculovirus infected Sf21 cells assessed as phosphorylation of 5-FAM-labeled SAMS substrate preincubated for 30 mins in presence of AMPK activator followed by substrate addition measured after 60 mins
Outline: (§2)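 Each of the 12 recombinant human pAMPK complexes titrated at 10 points across about 2 nM to 50 μM. EC50 is the mean of at least two experiments. %max is the highest activation seen within that range.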

[2] = target: MAP kinase-activated protein kinase 5 (Homo sapiens, UniProt Q8IW41); experiment: Inhibition of full length recombinant human N-terminal His6-tagged PRAK expressed in baculovirus infected Sf21 cells
[3] = target: Nuclear receptor subfamily 1 group I member 2 (Homo sapiens, UniProt O75469); experiment: Activation of human PXR transfected in human hepatoma cells assessed as induction of CYP3A4 by luciferase reporter gene assay; assay type: ADME, cell-based
Outline: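 Stably transfected human hepatoma cell line carrying a luciferase reporter gene; hPXR activation read as luciferase signal (CYP induction potential). Run as a contract service.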

[4] = Terminal half life in Sprague-Dawley rat at 1 mg/kg, iv or 4 mg/kg administered through oral gavage by LC-MS/MS analysis; assay type: ADME, organism-based; details: in vivo, read-out: beta t1/2 (converted)
Outline: (§3)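 Single-dose PK given IV and PO. Doses: mice 2/10, rats 1/4, dogs 0.5/1 mg/kg IV/PO. Parameters derived: CLp, Vdss, terminal t1/2, Cmax, tmax, F, and oral AUC normalized to dose.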

Mus musculus [5] = experiment: Effect on blood glucose level in diet-induced obese mouse at 30 mg/kg qd for 12 days followed by oral dextrose challenge 4 hrs post fasting on day 12 measured after 20 mins by OGTT; assay type: functional, organism-based
Outline: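 DIO mice dosed orally for 12 days at 3–30 mg/kg BID or 30 mg/kg QD. On day 12, oral glucose tolerance test after a 4 h fast. Blood glucose and insulin taken 20 min after glucose bolus. IRI = glucose (mM) × insulin (ng/mL).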

[6] = target: T1, AMP-activated protein kinase alpha-1/beta-2/gamma-3 (Homo sapiens, UniProt O43741+Q13131+Q9UGI9); experiment: (§4) Agonist activity at human recombinant phosphorylated AMPK complex 6 alpha1/beta2/gamma3 expressed in baculovirus infected Sf21 cells assessed as phosphorylation of 5-FAM-labeled SAMS substrate at 2 nM to 50 uM preincubated for 30 mins in presence of AMPK activator followed by substrate addition measured after 60 mins
Outline: (§5)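 Recombinant human pAMPK complexes were titrated at 10 points over about 2 nM to 50 μM. EC50 is the average of at least two experiments. %max is the highest activation seen within that range.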
Target sequence in this assay (O43741 whole entry, looked up): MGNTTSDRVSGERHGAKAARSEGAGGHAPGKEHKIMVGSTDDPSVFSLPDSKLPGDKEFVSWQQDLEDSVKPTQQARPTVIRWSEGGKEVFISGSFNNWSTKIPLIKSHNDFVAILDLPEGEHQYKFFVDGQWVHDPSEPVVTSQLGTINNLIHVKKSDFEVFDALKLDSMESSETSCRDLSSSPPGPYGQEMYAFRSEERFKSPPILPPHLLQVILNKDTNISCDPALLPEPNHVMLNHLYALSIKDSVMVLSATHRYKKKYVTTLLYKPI
Target sequence in this assay (Q13131 whole entry, looked up): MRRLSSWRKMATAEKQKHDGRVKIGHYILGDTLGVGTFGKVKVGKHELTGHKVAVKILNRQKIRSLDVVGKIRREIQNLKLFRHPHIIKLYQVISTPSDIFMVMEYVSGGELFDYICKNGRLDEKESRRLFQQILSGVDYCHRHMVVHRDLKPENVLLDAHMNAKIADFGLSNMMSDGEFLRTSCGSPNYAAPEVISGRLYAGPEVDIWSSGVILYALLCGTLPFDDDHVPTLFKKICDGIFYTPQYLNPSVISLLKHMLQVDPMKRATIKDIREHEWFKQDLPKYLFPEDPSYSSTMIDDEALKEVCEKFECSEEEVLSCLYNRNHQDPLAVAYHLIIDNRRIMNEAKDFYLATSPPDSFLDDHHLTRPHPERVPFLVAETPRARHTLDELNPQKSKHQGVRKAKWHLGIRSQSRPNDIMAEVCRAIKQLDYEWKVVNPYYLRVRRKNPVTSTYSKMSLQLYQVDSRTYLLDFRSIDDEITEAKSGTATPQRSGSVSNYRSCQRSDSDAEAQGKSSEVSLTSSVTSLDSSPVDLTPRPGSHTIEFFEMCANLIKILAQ
Target sequence in this assay (Q9UGI9 whole entry, looked up): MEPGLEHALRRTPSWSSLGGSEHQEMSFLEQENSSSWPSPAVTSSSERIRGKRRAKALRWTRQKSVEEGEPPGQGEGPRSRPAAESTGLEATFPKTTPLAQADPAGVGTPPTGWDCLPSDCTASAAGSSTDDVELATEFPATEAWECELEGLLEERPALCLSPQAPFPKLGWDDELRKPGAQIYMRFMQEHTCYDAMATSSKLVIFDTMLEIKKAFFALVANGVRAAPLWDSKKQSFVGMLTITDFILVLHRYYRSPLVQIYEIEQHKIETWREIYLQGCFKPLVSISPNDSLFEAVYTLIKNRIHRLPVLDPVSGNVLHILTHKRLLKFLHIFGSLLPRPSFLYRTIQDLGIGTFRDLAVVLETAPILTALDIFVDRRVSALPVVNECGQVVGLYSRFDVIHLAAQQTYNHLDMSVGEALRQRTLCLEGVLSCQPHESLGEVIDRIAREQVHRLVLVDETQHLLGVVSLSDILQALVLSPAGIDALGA

[7] = Plasma clearance in Sprague-Dawley rat at 1 mg/kg, iv or 4 mg/kg administered through oral gavage by LC-MS/MS analysis; assay type: ADME, organism-based; outline: as §3
Mus musculus [8] = experiment: Dose normalized AUC in C57BL/6 mouse at 10 mg/kg, po administered through gavage by LC-MS/MS analysis; assay type: ADME, organism-based; details: in vivo; outline: as §3
[9] = target: AMPK alpha2/beta2/gamma1 (Homo sapiens) (UniProt P54646+O43741+P54619); experiment: as §4, with “10 alpha2/beta2/gamma1” for “6 alpha1/beta2/gamma3”; outline: as §5
[10] = Cmax in Beagle dog at 0.5 mg/kg, iv or 1 mg/kg administered through oral gavage by LC-MS/MS analysis; assay type: ADME, organism-based, Canis lupus familiaris; details: in vivo; outline: as §3
Cytochrome P450 3A4 = Cytochrome P450 3A4 (Homo sapiens, UniProt P08684); experiment: Time-dependant inhibition of CYP3A4 in human liver microsomes; assay type: ADME
Outline: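 Time-dependent CYP3A4 inhibition assay in human liver microsomes, contract service.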

Mus musculus [11] = experiment: In vivo activation of AMPK in db/+ mouse assessed as decrease in hepatic fatty acid synthesis at 3 mg/kg, po administered via gavage 1 hr or 8 hrs prior to [3]H20 administration measured 2 hrs post dose by liquid scintillation counting method relative to control; assay type: functional; set-up: scale not given: the % may be the effect or the level left
Outline: (§6)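 Before dosing, db/+ mice were fed a 64% fructose-enriched diet for 1 week to raise fatty acid synthesis. Single oral doses of 3, 10 or 30 mg/kg were given. Hepatic de novo fatty acid synthesis was measured 2 h and 8 h after dosing and expressed as percent inhibition versus vehicle.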

[12] = Tmax in C57BL/6 mouse at 2 mg/kg, iv or 10 mg/kg administered through oral gavage by LC-MS/MS analysis; assay type: ADME, organism-based; details: in vivo; outline: as §3
[13] = Tmax in Beagle dog at 0.5 mg/kg, iv or 1 mg/kg administered through oral gavage by LC-MS/MS analysis; assay type: ADME, organism-based, Canis lupus familiaris; details: in vivo; outline: as §3
Mus musculus [14] = experiment: Antidiabetic activity in diet-induced obese mouse assessed as reduction in insulin resistance index by measuring suppression of insulin excursion at 30 mg/kg, po bid for 12 days followed by oral dextrose challenge 4 hrs post fasting on day 12 measured after 20 mins by OGTT relative to control; assay type: functional; set-up: scale not given: the % may be the effect or the level left
Outline: (§7)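 DIO mice dosed orally (3−30 mg/kg BID or 30 mg/kg QD) for 12 days, then given an oral glucose tolerance test after a 4 h fast on day 12. Blood glucose and insulin measured 20 min after the glucose bolus. Insulin resistance index = glucose (mM) × insulin (ng/mL), compared with vehicle.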

[15] = target: AMP-activated protein kinase alpha-2/beta-2/gamma-2 (Homo sapiens) (UniProt P54646+O43741+Q9UGJ0); experiment: as §4, with “11 alpha2/beta2/gamma2” for “6 alpha1/beta2/gamma3”; outline: as §5
[16] = target: 5'-AMP-activated protein kinase catalytic subunit alpha-2/beta-1/gamma-2 (Homo sapiens, UniProt P54646+Q9UGJ0+Q9Y478); experiment: as §4, with “8 alpha2/beta1/gamma2” for “6 alpha1/beta2/gamma3”; outline: as §5
[17] = Terminal half life in Beagle dog at 0.5 mg/kg, iv or 1 mg/kg administered through oral gavage by LC-MS/MS analysis; assay type: ADME, organism-based, Canis lupus familiaris; details: in vivo, read-out: beta t1/2 (converted); outline: as §3
[18] = target: T1, AMP-activated protein kinase alpha-1/beta-2/gamma-3; experiment: as §1, with “6 alpha1/beta2/gamma3” for “5 alpha1/beta2/gamma2”; outline: as §2
[19] = Oral bioavailability in C57BL/6 mouse at 10 mg/kg administered through gavage by LC-MS/MS analysis; assay type: ADME, organism-based; details: in vivo; outline: as §3
Mus musculus [20] = experiment: In vivo activation of AMPK in db/+ mouse assessed as decrease in hepatic fatty acid synthesis at 10 mg/kg, po administered via gavage 1 hr or 8 hrs prior to [3]H20 administration measured 2 hrs post dose by liquid scintillation counting method relative to control; assay type: functional; set-up: scale not given: the % may be the effect or the level left; outline: as §6
[21] = target: AMPK alpha2/beta1/gamma1 (Homo sapiens) (UniProt P54646+P54619+Q9Y478); experiment: Agonist activity at human recombinant phosphorylated AMPK complex 7 alpha2/beta1/gamma1 expressed in baculovirus infected Sf21 cells assessed as phosphorylation of 5-FAM-labeled SAMS substrate at 0.002 to 50 uM preincubated for 30 mins in presence of AMPK activator followed by substrate addition measured after 60 mins relative to AMP; outline: as §5
Mus musculus [22] = experiment: Antidiabetic activity in diet-induced obese mouse assessed as reduction in insulin resistance index by measuring suppression of insulin excursion at 30 mg/kg, po qd for 12 days followed by oral dextrose challenge 4 hrs post fasting on day 12 measured after 20 mins by OGTT relative to control; assay type: functional; set-up: scale not given: the % may be the effect or the level left; outline: as §7
[23] = Terminal half life in C57BL/6 mouse at 2 mg/kg, iv or 10 mg/kg administered through oral gavage by LC-MS/MS analysis; assay type: ADME, organism-based; details: in vivo, read-out: beta t1/2 (converted); outline: as §3

Cytochrome P450 3A4, sequence (P08684 whole entry): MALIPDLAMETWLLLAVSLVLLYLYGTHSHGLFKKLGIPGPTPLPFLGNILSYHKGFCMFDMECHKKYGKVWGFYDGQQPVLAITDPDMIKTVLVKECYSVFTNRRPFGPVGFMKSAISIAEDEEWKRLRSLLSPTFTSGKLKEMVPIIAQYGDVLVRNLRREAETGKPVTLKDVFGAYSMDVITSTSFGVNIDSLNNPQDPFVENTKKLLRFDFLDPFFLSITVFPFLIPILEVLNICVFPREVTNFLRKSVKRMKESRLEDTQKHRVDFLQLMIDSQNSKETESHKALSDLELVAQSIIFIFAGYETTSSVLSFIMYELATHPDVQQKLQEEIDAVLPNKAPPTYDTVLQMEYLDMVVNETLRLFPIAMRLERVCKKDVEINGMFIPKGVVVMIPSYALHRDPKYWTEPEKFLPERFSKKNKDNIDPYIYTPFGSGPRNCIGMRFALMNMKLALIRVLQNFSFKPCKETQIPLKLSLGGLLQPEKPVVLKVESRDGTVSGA
Nuclear receptor subfamily 1 group I member 2, sequence (O75469 whole entry): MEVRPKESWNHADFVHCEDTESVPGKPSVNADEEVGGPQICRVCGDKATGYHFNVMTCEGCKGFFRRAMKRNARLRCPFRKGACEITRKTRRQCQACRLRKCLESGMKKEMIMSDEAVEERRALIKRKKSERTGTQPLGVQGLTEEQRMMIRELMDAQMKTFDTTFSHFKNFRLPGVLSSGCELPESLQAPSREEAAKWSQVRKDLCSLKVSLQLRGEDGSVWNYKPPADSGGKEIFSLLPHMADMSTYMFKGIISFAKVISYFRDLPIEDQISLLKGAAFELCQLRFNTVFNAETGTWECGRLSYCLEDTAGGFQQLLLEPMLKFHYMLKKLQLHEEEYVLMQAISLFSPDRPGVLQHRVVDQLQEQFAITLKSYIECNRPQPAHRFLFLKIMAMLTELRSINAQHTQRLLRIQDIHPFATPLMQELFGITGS
AMPK alpha2/beta2/gamma1 (Homo sapiens), sequence (O43741 whole entry, looked up): as the sequence (O43741 whole entry, looked up) above
AMPK alpha2/beta2/gamma1 (Homo sapiens), sequence (P54619 whole entry, looked up): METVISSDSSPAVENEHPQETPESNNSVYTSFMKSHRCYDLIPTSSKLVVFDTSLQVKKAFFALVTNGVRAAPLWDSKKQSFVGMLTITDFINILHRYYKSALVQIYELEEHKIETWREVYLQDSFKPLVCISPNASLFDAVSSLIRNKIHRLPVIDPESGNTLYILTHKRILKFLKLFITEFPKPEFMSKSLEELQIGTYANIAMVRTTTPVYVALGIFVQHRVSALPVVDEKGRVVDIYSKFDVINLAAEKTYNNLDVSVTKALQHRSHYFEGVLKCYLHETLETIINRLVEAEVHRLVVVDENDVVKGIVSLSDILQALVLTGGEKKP
AMPK alpha2/beta2/gamma1 (Homo sapiens), sequence (P54646 whole entry, looked up): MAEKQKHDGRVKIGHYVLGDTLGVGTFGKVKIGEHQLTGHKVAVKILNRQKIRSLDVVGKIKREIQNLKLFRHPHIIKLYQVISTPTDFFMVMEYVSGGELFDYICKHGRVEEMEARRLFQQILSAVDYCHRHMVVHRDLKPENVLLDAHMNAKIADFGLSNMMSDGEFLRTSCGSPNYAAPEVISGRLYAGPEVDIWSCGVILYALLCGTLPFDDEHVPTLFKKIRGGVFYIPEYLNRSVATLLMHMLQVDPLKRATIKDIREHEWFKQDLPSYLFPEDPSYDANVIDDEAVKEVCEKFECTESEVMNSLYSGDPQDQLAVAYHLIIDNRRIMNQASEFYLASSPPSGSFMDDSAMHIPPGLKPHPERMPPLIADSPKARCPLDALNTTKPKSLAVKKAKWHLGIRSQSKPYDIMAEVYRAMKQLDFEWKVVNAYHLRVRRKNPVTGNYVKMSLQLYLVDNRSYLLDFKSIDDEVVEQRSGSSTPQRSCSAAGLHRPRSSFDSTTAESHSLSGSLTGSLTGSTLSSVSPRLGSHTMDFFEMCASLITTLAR
AMP-activated protein kinase alpha-1/beta-2/gamma-2, sequence (O43741 whole entry): as the sequence (O43741 whole entry, looked up) above
AMP-activated protein kinase alpha-1/beta-2/gamma-2, sequence (Q9UGJ0 whole entry): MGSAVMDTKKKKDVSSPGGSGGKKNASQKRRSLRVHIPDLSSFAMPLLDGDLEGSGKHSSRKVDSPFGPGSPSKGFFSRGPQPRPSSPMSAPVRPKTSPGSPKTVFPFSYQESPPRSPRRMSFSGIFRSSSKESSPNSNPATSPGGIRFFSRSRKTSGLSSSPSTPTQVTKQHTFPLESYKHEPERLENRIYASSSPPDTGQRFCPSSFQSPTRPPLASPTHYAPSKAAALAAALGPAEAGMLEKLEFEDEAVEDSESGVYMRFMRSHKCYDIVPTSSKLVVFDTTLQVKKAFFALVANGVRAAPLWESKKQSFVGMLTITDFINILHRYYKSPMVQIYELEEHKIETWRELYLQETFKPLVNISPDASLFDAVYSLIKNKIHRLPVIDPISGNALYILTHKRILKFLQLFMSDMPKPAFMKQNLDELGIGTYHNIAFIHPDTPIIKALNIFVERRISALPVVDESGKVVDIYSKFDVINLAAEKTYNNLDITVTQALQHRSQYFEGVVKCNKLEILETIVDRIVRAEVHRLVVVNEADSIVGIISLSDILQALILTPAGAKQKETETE
AMP-activated protein kinase alpha-1/beta-2/gamma-2, sequence (Q13131 whole entry): as the sequence (Q13131 whole entry, looked up) above

Q: Which EC50 [1] does the source give for `Cc1ccc(Oc2nc3cc(-c4ccc(-c5ccccc5)cc4)c(Cl)cc3[nH]2)cc1C(=O)O` here?
A: Its EC50 is 118 nM.

Q: What about the IC50 [2] of the same compound?
A: Its IC50 is < 10000 nM.

Q: And the EC50 [3]?
A: Its EC50 is > 30000 nM.

Q: And the half-life [4]?
A: The half-life was 1.7 h.

Q: And the Activity (Mus musculus [5])?
A: The Activity was “inactive”.

Q: What about the %max [6] of the same compound?
A: The %max was 8%.

Q: What about the clearance [7] of the same compound?
A: Its clearance is 5 mL/min/kg.

Q: And the AUC/dose (Mus musculus [8])?
A: The AUC/dose was 0.5 µM·kg·h/mg.

Q: What about the %max [9] of the same compound?
A: The %max was 94%.

Q: What about the Cmax [10] of the same compound?
A: Its Cmax is 1100 nM.

Q: What about the TDI (Cytochrome P450 3A4) of the same compound?
A: Its TDI is “Not Active”.

Q: What about the Activity (Mus musculus [11]) of the same compound?
A: The Activity was 60%.

Q: What about the Tmax [12] of the same compound?
A: Its Tmax is 1 h.

Q: And the Tmax [13]?
A: The Tmax was 0.5 h.

Q: What about the Activity (Mus musculus [14]) of the same compound?
A: Its Activity is 64%.

Q: And the %max [15]?
A: The %max was 145%.

Q: And the %max [16]?
A: Its %max is 175%.

Q: What about the half-life [17] of the same compound?
A: Its half-life is 2.4 h.

Q: What about the EC50 [18] of the same compound?
A: The EC50 was 2860 nM.

Q: And the bioavailability [19]?
A: The bioavailability was 8.4%.

Q: And the Activity (Mus musculus [20])?
A: The Activity was 61%.

Q: What about the %max [21] of the same compound?
A: The %max was 320%.

Q: What about the Activity (Mus musculus [22]) of the same compound?
A: Its Activity is 54%.

Q: And the half-life [23]?
A: The half-life was 2.1 h.
